In ChEMBL document CHEMBL1138813, “Synthesis and antiviral activity of 3-formyl- and 3-cyano-2,5,6-trichloroindole nucleoside derivatives” (J Med Chem, 2004) one finds IC50 data, which are given here for 16 molecules.

A short description of experiment [1]: Cytotoxicity against KB cells was determined by crystal violet staining and spectrophotometric quantitation of dye eluted from stained cells. Format: functional, cell-based. The conditions noted are these: Homo sapiens. In outline:
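KB cells seeded at 3000–5000 per well, incubated overnight at 37 °C, then compound added in quadruplicate at six to eight concentrations. After 48 h at 37 °C in CO₂ (two population doublings), cells were fixed in 95% ethanol and stained with 0.1% crystal violet. Dye eluted with acidified ethanol, read at 570 nm. IC50 from linear regression of % inhibition vs log10 concentration.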

The test system of experiment [2] is HFF. Kind of experiment: Cytotoxicity produced in stationary HFF cells was determined by microscopic inspection of uninfected cells. It is filed as functional, cell-based. Conditions: Homo sapiens. The method, boiled down: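 Stationary HFF cells in MEM with 10% fetal bovine serum, in plaque-assay plates. Visual cytotoxicity scored microscopically in duplicate wells on cells not affected by virus, at the time of HCMV plaque enumeration (after 7–10 days at 37 °C). IC50 from linear portion of regression of % inhibition against log10 drug concentration.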

Experiment [3] relates to HFF. Kind of experiment: Inhibitory concentration required against human cytomegalovirus (HCMV) expressed in HFF cells was determined by plaque reduction assay. Format: functional, cell-based. In outline: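 HFF cells in 24-well dishes infected with about 100 pfu/cm² of HCMV Towne strain. After adsorption, compound (10 mg/mL DMSO stock diluted in medium) added to duplicate wells at four to eight concentrations. Incubated 7–10 days at 37 °C, then fixed and crystal violet stained; plaques counted microscopically. % plaque reduction vs drug-free wells; IC50 by log-linear regression. GCV as positive control.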
(Plaque reduction counts the foci of infection that form in a cell layer.)

Experiment [4] is described as follows: Inhibitory concentration required against herpes simplex virus type-1 (HSV-1) expressed in BSC-1 cells was determined by ELISA assay. It is filed as functional, cell-based, Cercopithecidae. The method, boiled down:
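BSC-1 cells, 10 000 per well in MEM(E) plus 10% calf serum, incubated overnight at 37 °C. Drug added in quadruplicate with HSV-1 KOS strain at 100 pfu/well, then 3 days at 37 °C. […] Acyclovir as positive control.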
In general terms: ELISA stands for enzyme-linked immunosorbent assay.

One may read the IC50 as the concentration needed to halve the response being measured.

The structures appear in SMILES notation. Some results are limits rather than exact numbers.

For `N/C(S)=N/N=C/c1c(Cl)n(C2O[C@H](CO)[C@@H](O)[C@H]2O)c2cc(Cl)c(Cl)cc12` (some centres not stated), the IC50 in experiment [1] is 65 µM; in the experiment on HFF [2] it was 100 µM; in the experiment on HFF [3] it was 2.2 µM; in experiment [4], more than 100 µM.
Consider `N/C(=N\O)c1c(Cl)n(C2O[C@H](CO)[C@@H](O)C2O)c2cc(Cl)c(Cl)cc12` (single isomer, unassigned), for which the IC50 in experiment [1] is more than 100 µM; in the experiment on HFF [2], 100 µM; in the experiment with HFF [3], 0.3 µM; in experiment [4] it was 70 µM.
Turning to `N#Cc1c(Cl)n(C2O[C@H](CO)[C@@H](O)C2O)c2cc(Cl)c(Cl)cc12` (single isomer, unassigned), the values for the IC50 (in experiment [1]; in the experiment with HFF [3]; in experiment [4]) were 65 µM, 0.55 µM and 15 µM, respectively.
As for `NC(=O)N/N=C/c1c(Cl)n(C2O[C@H](CO)[C@@H](O)[C@H]2O)c2cc(Cl)c(Cl)cc12` (some centres not stated), the IC50 in experiment [1] is more than 100 µM; in the experiment with HFF [2] it was 100 µM; with HFF [3], 3 µM; in experiment [4] it was more than 100 µM.
As to `CN(C)/N=C/c1c(Cl)n(C2O[C@H](CO)[C@@H](O)C2O)c2cc(Cl)c(Cl)cc12` (single isomer, unassigned), the IC50 is 70 µM in experiment [1], 32 µM in the experiment on HFF [2], 0.27 µM in the experiment with HFF [3] and 15 µM in experiment [4].
Take `O=Cc1c(Cl)n(C2O[C@H](CO)[C@@H](O)C2O)c2cc(Cl)c(Cl)cc12` (single isomer, unassigned): the values for the concentration for half-maximal inhibition (IC50) (in experiment [1]; with HFF [3]; in experiment [4]) were 45 µM, 0.23 µM and 40 µM, respectively.
On to `N/C(=N\O)c1c(Br)n(C2O[C@H](CO)[C@@H](O)C2O)c2cc(Cl)c(Cl)cc12` (single isomer, unassigned), for which the IC50 in experiment [1] is 35 µM; in the experiment on HFF [2], more than 100 µM; in the experiment with HFF [3] it was 0.41 µM; in experiment [4], more than 100 µM.
Consider `COC(=N)c1c(Cl)n(C2O[C@H](CO)[C@@H](O)C2O)c2cc(Cl)c(Cl)cc12` (single isomer, unassigned), for which the IC50 came to 50 µM in experiment [1], 100 µM in the experiment on HFF [2], 0.36 µM in the experiment with HFF [3] and 70 µM in experiment [4].
`COC(=O)N/N=C/c1c(Cl)n(C2O[C@H](CO)[C@@H](O)[C@H]2O)c2cc(Cl)c(Cl)cc12` (some centres not stated): the IC50 amounted to 20 µM in experiment [1], 32 µM in the experiment with HFF [2], 1.7 µM with HFF [3] and 30 µM in experiment [4].
For the molecule `CO/N=C/c1c(Cl)n(C2O[C@H](CO)[C@@H](O)C2O)c2cc(Cl)c(Cl)cc12` (single isomer, unassigned), the IC50 in experiment [1] came to 70 µM; in the experiment with HFF [2], 32 µM; with HFF [3], 40 µM; in experiment [4] it was 15 µM.
Take `NC(=O)c1c(Cl)n(C2O[C@H](CO)[C@@H](O)C2O)c2cc(Cl)c(Cl)cc12` (single isomer, unassigned): the IC50 turned out to be 45 µM in experiment [1], 45 µM in the experiment with HFF [2], 2 µM with HFF [3] and 40 µM in experiment [4].
Regarding `Nc1nc2c(ncn2COC(CO)CO)c(=O)[nH]1` [GANCICLOVIR], the IC50 in experiment [1] was more than 100 µM; with HFF [2], more than 100 µM; in experiment [4], 3.5 µM.
Take `OC[C@H]1O[C@@H](n2c(Br)nc3cc(Cl)c(Cl)cc32)C(O)[C@@H]1O` (single isomer, unassigned): the IC50 is more than 100 µM in experiment [1] and 130 µM in experiment [4].
For the molecule `OC[C@H]1OC(n2c(Cl)c(/C=N/O)c3cc(Cl)c(Cl)cc32)C(O)[C@@H]1O` (single isomer, unassigned), the IC50 came to 25 µM in experiment [1], 20 µM in the experiment with HFF [2], 3.9 µM in the experiment with HFF [3] and 5 µM in experiment [4].
`OC[C@H]1O[C@@H](n2c(Cl)nc3cc(Cl)c(Cl)cc32)C(O)[C@@H]1O` (single isomer, unassigned): the results for the IC50 in experiment [1] and in experiment [4] were 210 µM and 102 µM, respectively.
For `CC(=O)N/N=C/c1c(Cl)n(C2O[C@H](CO)[C@@H](O)C2O)c2cc(Cl)c(Cl)cc12` (single isomer, unassigned), the IC50 in experiment [1] was determined as 9 µM; with HFF [2], 32 µM; with HFF [3], 1.7 µM; in experiment [4] it was 30 µM.
